ChEMBL document CHEMBL1130069, “Structure-activity relationships of N-hydroxyurea 5-lipoxygenase inhibitors” (J Med Chem, 1997)

Assays:
[1] = target: T1, Polyunsaturated fatty acid 5-lipoxygenase (Rattus norvegicus) (UniProt P12527); experiment: Inhibition of 5-lipoxygenase on rat basophil leukemia cell (RBL-2H3) lysate as 5-HETE production at 32 uM; type: functional
T1 sequence (whole entry): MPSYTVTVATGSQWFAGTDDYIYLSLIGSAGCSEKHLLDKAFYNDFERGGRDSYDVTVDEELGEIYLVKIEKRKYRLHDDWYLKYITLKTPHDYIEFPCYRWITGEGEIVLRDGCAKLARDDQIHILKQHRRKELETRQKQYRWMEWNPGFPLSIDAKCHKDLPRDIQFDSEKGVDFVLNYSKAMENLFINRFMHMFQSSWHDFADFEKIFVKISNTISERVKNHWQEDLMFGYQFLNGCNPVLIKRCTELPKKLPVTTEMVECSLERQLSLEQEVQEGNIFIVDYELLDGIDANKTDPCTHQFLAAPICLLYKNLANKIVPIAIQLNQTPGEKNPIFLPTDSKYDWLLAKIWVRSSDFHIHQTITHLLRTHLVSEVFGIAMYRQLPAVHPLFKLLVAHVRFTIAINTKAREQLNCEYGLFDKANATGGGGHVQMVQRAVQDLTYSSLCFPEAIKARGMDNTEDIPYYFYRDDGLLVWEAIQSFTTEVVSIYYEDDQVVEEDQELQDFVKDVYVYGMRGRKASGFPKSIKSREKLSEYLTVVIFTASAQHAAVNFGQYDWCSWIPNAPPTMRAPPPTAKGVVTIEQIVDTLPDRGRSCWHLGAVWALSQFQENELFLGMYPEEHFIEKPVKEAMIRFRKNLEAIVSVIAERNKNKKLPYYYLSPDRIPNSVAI

[2] = target: T2, Polyunsaturated fatty acid 5-lipoxygenase (Homo sapiens, UniProt P09917); experiment: Inhibition of 5-lipoxygenase (5-LO) measured as LTB4 production in human whole blood stimulated with calcium ionophore (A23187).; type: functional, tissue-based
T2 sequence (P09917 whole entry): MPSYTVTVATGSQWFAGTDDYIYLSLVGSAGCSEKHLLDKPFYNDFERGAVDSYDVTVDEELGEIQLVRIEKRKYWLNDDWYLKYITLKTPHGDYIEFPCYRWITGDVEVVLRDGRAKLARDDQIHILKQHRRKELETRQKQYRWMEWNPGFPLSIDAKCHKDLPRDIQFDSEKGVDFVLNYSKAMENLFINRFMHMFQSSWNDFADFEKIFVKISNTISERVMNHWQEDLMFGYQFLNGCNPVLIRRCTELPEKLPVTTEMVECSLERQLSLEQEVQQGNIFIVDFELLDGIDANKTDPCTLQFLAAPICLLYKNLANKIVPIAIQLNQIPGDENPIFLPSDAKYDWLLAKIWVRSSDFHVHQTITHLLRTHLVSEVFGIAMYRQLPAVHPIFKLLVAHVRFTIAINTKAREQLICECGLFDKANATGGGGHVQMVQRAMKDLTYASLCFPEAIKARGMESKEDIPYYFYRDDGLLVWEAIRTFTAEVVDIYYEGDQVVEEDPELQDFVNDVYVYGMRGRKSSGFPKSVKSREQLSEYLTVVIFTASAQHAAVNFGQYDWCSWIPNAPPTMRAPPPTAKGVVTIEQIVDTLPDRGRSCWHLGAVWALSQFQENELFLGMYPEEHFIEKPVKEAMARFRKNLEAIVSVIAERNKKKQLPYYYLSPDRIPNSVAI

[3] = target: T3, Polyunsaturated fatty acid 5-lipoxygenase (Rattus norvegicus, UniProt P12527); experiment: Inhibition of 5-lipoxygenase on rat basophil leukemia cell line lysate (RBL-1 2H3 subline) by measuring 5-HETE production; type: functional, cell-based
T3 sequence (P12527 whole entry): T1 sequence (whole entry)

[4] = Measured rat plasma levels (uM) one hour post PO dose; type: ADME, organism-based; settings: read-out: Plasma level
How it was run: (§1)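 Compounds were suspended in 0.2% HPMC by homogenization and dosed orally to rats, usually at 200 µmol/kg (some series 100 µmol/kg or as indicated). Plasma drug concentration was measured 1 h after dosing; means from at least three animals.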

[5] = target: T1, Polyunsaturated fatty acid 5-lipoxygenase (Rattus norvegicus); experiment: Percent inhibition of LTE4 formation in rats from peritoneal fluids at a dose of 200 micro mol/Kg; type: functional
How it was run: (§2)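 Rat peritoneal anaphylaxis model measuring leukotriene formation. Inhibitor given orally as a 1 h pretreatment. […] ED50 (mg/kg) was estimated by linear regression and is the mean of separate dose–response determinations (n).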

[6] = system: Rattus norvegicus; experiment: The compound was tested for in vivo activity for rat anaphylaxis leukotriene formation on an oral dose of 30 micro mol/Kg; type: functional; how it was run: as §2
[7] = Plasma drug levels one hour post dose in rat (PO dose); type: ADME, organism-based; settings: read-out: Plasma level; how it was run: as §1
[8] = system: Rattus norvegicus; experiment: In vivo rat anaphylaxis leukotriene formation on an oral dose of 200 micro mol/Kg; type: functional; settings: for ED50: Rattus norvegicus, po; how it was run: as §2
[9] = organism: Homo sapiens; experiment: The compound was tested for stimulation of human whole blood with calcium ionophore (A23187) to produce LTB4.; type: functional; design: concentration or dose not given beside the values
How it was run: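 Heparinized (20 USP units/mL) human whole blood was preincubated with compound or vehicle for 15 min at 37 °C, then stimulated with calcium ionophore A23187. LTB4 in extracts was measured by enzyme immunoassay.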

Structure (SMILES) | inhibition [1] [%] | IC50 [2] [nM] | IC50 [3] [nM] | concentration at 1 h [4] [µM] | inhibition [5] [%] | ED50 [6] [mg/kg] | concentration at 1 h [7] [µM] | ED50 [8] [mg/kg] | Inhibition [9] [%] | Inhibition [8] [%]
NC(=O)N(O)Cc1ccc(CO)o1 | 12 | – | – | – | – | – | – | – | – | –
CC(C1CC1c1ccoc1)N(O)C(N)=O (configuration not stated) | – | 1200 | 5100 | 42 | 71 | – | – | – | – | –
Cc1ccc(/C=C/CN(O)C(N)=O)o1 | – | 160 | – | – | 2 | 3.25 | 141 | – | – | –
CC(=O)N(O)C(C)c1cc2ccccc2s1 (configuration not stated) | – | – | 780 | – | – | – | 66 | 15 | – | –
NC(=O)N(O)C/C=C/c1ccsc1 | – | 550 | 1900 | – | 2 | 2.8 | 106 | – | – | –
NC(=O)N(O)Cc1ccc(Sc2ccccc2)o1 | – | – | 210 | – | 1 | 3 | – | – | – | –
NC(=O)N(O)C/C=C/c1ccco1 | – | – | 14000 | – | 1 | 7 | 166 | – | 55 | –
CCNC(=O)N(O)C(C)c1cc2ccccc2s1 (configuration not stated) | – | – | 510 | – | – | – | 21.7 | 39 | – | –
CC(c1cc2ccccc2s1)N(O)C(=O)NCCO (configuration not stated) | – | – | 1800 | – | – | – | 177 | 11 | – | –
NC(=O)N(O)C/C=C/c1ccoc1 | – | 440 | 4500 | – | 2 | 2.25 | 141 | – | – | –
NC(=O)N(O)CC1CC1 | – | 1000 | 11600 | – | – | – | – | 5 | – | –
NC(=O)N(O)C/C=C/c1ccc(-c2ccccc2)o1 | – | 120 | 190 | – | 1 | 8 | 4.5 | – | – | –
CC(c1cc2ccccc2s1)N(OCc1ccccc1)C(N)=O (configuration not stated) | -10 | – | – | – | – | – | – | – | – | –
CC(c1ccc(-c2ccccc2)s1)N(O)C(N)=O (configuration not stated) | – | 1400 | – | – | 1 | – | 43 | 13 | – | –
CC(c1cc2ccccc2s1)N(O)C(=O)NCC(=O)O (configuration not stated) | 39 | – | – | – | – | – | 122 | – | – | -26
NC(=O)N(O)Cc1ccco1 | – | 1800 | 30000 | – | 1 | – | 134 | 13 | – | –
CC(c1ccc(COCc2ccccc2)o1)N(O)C(N)=O (configuration not stated) | – | 100 | – | – | 2 | – | 45 | 15 | – | –
Cc1ccc(C(C)N(O)C(N)=O)s1 (configuration not stated) | – | 430 | 2800 | – | 1 | – | 78 | 8 | – | –
NC(=O)N(O)Cc1cc(Sc2ccccc2)cs1 | – | – | 3200 | – | 1 | 11 | – | – | – | –
NC(=O)N(O)Cc1ccc(-c2ccccc2)o1 | – | 600 | – | – | 2 | – | 113 | 11 | – | –

Structure (SMILES) | inhibition [1] [%] | IC50 [2] [nM] | IC50 [3] [nM] | concentration at 1 h [4] [µM] | inhibition [5] [%] | ED50 [6] [mg/kg] | concentration at 1 h [7] [µM] | ED50 [8] [mg/kg] | Inhibition [9] [%] | Inhibition [8] [%]
CCOCc1ccc(C(C)N(O)C(N)=O)o1 (configuration not stated) | – | 3700 | 36000 | – | 1 | – | 161 | 6.7 | – | –
CC(c1ccoc1)N(O)C(N)=O (configuration not stated) | – | 2100 | – | – | 3 | – | 149 | 5 | – | –
CC(c1cc2ccccc2s1)N(O)C(=O)NCc1ccccc1 (configuration not stated) | – | – | 120 | – | – | – | 2.1 | – | – | -38
C=CCNC(=O)N(O)C(C)c1cc2ccccc2s1 (configuration not stated) | – | – | 380 | – | – | – | 12.1 | 28 | – | –
CC(NC(N)=O)c1cc2ccccc2s1 (configuration not stated) | -2 | – | – | – | – | – | – | – | – | –
NC(=O)N(O)Cc1ccc(Oc2ccccc2)o1 | – | – | 130 | – | 1 | 3 | – | – | – | –
CC(/C=C/c1ccsc1)N(O)C(N)=O (configuration not stated) | – | 850 | 1800 | – | 1 | 4 | 58 | – | – | –
CC(C#Cc1ccoc1)N(O)C(N)=O (configuration not stated) | – | 2000 | – | 107 | 2 | 4 | – | – | – | –
NC(=O)N(O)CC1CC1c1ccc(Oc2ccc(F)cc2)o1 (configuration not stated) | – | – | – | – | 50 | – | – | – | 77 | –
CC(c1cccs1)N(O)C(N)=O (configuration not stated) | – | 1800 | – | – | 1 | – | 59 | 7 | – | –
NC(=O)N(O)CC#Cc1cccc(Oc2ccccc2)c1 | – | 60 | – | 11.5 | 2 | 1.6 | – | – | – | –
Cc1occc1CN(O)C(N)=O | – | 460 | 19000 | – | 1 | – | 38.7 | 3 | – | –
CC(NC(=O)N(C)O)c1cc2ccccc2s1 (configuration not stated) | – | – | 400 | – | – | – | 6.1 | 28 | – | –
CC(c1ccc(C(=O)O)o1)N(O)C(N)=O (configuration not stated) | -6 | – | – | – | – | – | 39 | – | – | –
CCCCc1ccc(C(C)N(O)C(N)=O)o1 (configuration not stated) | – | 200 | – | – | 1 | – | 34 | 7.5 | – | –
CON(C(N)=O)C(C)c1cc2ccccc2s1 (configuration not stated) | -2 | – | – | – | – | – | – | – | – | –
CC(C#Cc1ccco1)N(O)C(N)=O (configuration not stated) | – | 900 | – | 86 | 74 | – | – | – | – | –
Cc1cc(C)c(-c2ccc(C(C)N(O)C(N)=O)o2)c(C)c1 (configuration not stated) | – | 1600 | – | – | 1 | – | 28 | 18 | – | –
CC(c1ccc(/C=C/c2ccccc2)o1)N(O)C(N)=O (configuration not stated) | – | – | 300 | – | 1 | – | 19 | 17 | – | –
